Measured values as given in ChEMBL document CHEMBL3399991, “Design, synthesis and biological evaluation of a highly-potent and cancer cell selective folate-taxoid conjugate” (Bioorg Med Chem, 2015).
pIC50: −log10 of the molar value.

Tests used:
[1] = Cytotoxicity against folate receptor over-expressing mouse ID8 cells after 72 hrs by MTT assay; assay type: functional, cell-based; conditions: ID8, 72 h
In short: (§1)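 Adherent monolayers in RPMI-1640 with 5% heat-inactivated FBS, 5% NuSerum and PenStrep, 37 °C, 5% CO2. Seeded 0.5–1.5 × 10^4 cells/well and left to attach overnight, then medium replaced. Compound diluted from DMSO stock to 0.5–5,000 nM final, DMSO ≤1%, 72 h. MTT 0.5 mg/mL for 3 h at 37 °C, formazan dissolved in acidic isopropanol/Triton, A570. IC50 from four-parameter logistic fit.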

[2] = system: MX1; test: Cytotoxicity against folate receptor over-expressing human MX1 cells after 72 hrs by MTT assay; assay type: functional, cell-based; conditions: MX1, 72 h; in short: as §1
[3] = system: MX1; test: Cytotoxicity against folate receptor over-expressing human MX1 cells incubated for 24 hrs followed by 6 equiv GSH-OEt addition and further incubated for another 48 by MTT assay; assay type: functional, cell-based; conditions: MX1, 24 h
In short: (§2)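 After 24 h treatment with the conjugate, glutathione ethyl ester (GSH-OEt, 6 equiv.) was added, followed by a further 48 h, 72 h total. Cells-permeable thiol ester. Compound 0.5–5,000 nM in RPMI-1640 medium. MTT read-out at 570 nm. IC50 from four-parameter logistic fit.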

[4] = system: MX1; test: Cytotoxicity against folate receptor over-expressing human MX1 cells incubated for 24 hrs followed by 6 equiv GSH addition and further incubated for another 48 by MTT assay; assay type: functional, cell-based; conditions: MX1, 24 h
In short: (§3)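 Cells were exposed to the conjugate for 24 h, then reduced glutathione (GSH, 6 equiv.) was added and incubation continued 48 h, 72 h in total. Compound range 0.5–5,000 nM in RPMI-1640 medium, which contains folic acid. Read-out by MTT at 570 nm. IC50 from four-parameter logistic curve.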

[5] = system: L1210; test: Cytotoxicity against folate receptor over-expressing mouse L1210 cells after 72 hrs by MTT assay; assay type: functional, cell-based; conditions: L1210, 72 h
In short: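 L1210FR cells grown in suspension in supplemented RPMI-1640. Resuspended directly in test solutions, 0.5–5,000 nM final, at 0.5–0.8 × 10^4 cells/well, DMSO ≤1%. Incubated 72 h. MTT 0.5 mg/mL for 3 h at 37 °C, formazan dissolved in 0.1 N HCl/isopropanol with 10% Triton X-100, absorbance at 570 nm. IC50 from four-parameter logistic fit, with standard errors.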

[6] = system: L1210; test: Cytotoxicity against folate receptor over-expressing mouse L1210 cells incubated for 24 hrs followed by 6 equiv GSH-OEt addition and further incubated for another 48 by MTT assay; assay type: functional, cell-based; conditions: L1210, 24 h; in short: as §2
[7] = system: L1210; test: Cytotoxicity against folate receptor over-expressing mouse L1210 cells incubated for 24 hrs followed by 6 equiv GSH addition and further incubated for another 48 by MTT assay; assay type: functional, cell-based; conditions: L1210, 24 h; in short: as §3
[8] = Cytotoxicity against folate receptor deficient human WI38 cells after 72 hrs by MTT assay; assay type: functional, cell-based; conditions: WI-38, 72 h; in short: as §1
[9] = system: WI-38; test: Selectivity index, ratio of IC50 for folate receptor deficient human WI38 cells to IC50 for folate receptor over-expressing mouse ID8 cells
[10] = system: MX1; test: Selectivity index, ratio of IC50 for folate receptor deficient human WI38 cells to IC50 for folate receptor over-expressing human MX1 cells
[11] = system: L1210; test: Selectivity index, ratio of IC50 for folate receptor deficient human WI38 cells to IC50 for folate receptor over-expressing mouse L1210 cells

| Structure (SMILES) | pIC50 [1] | pIC50 [2] | pIC50 [3] | pIC50 [4] | pIC50 [5] | pIC50 [6] | pIC50 [7] | pIC50 [8] | Ratio IC50 [9] | Ratio IC50 [10] | Ratio IC50 [11] |
| --- | --- | --- | --- | --- | --- | --- | --- | --- | --- | --- | --- |
| CC(=O)O[C@@]12CO[C@@H]1C[C@H](O)[C@@]1(C)C(=O)[C@H](OC(=O)C3CC3)C3=C(C)[C@@H](OC(=O)[C@H](OC(=O)Cc4ccccc4SSC(C)CCC(=O)NCCCOCCOCCOCCCNC(=O)c4ccc(CC5CCCCCc6c5nnn6CCOCCOCCOCCNC(=O)CC[C@@H](NC(=O)CC[C@@H](NC(=O)c5ccc(NCc6cnc7nc(N)nc(O)c7n6)cc5)C(=O)O)C(=O)N[C@H](CCCNC(=N)N)C(=O)O)cc4)[C@H](C=C(C)C)NC(=O)OC(C)(C)C)C[C@@](O)([C@@H](OC(=O)c4ccccc4)[C@H]21)C3(C)C (some centres undefined) | 8.60 | 8.46 | 8.68 | 8.47 | 8.45 | 8.47 | 8.41 | < 5.30 | >1000 | >1000 | >1000 |
| CC(=O)O[C@@]12CO[C@@H]1C[C@H](O)[C@@]1(C)C(=O)[C@H](OC(=O)C3CC3)C3=C(C)[C@@H](OC(=O)[C@H](O)[C@H](C=C(C)C)NC(=O)OC(C)(C)C)C[C@@](O)([C@@H](OC(=O)c4ccccc4)[C@H]21)C3(C)C | 8.55 | 8.72 |  |  | 8.58 |  |  | 8.31 |  |  |  |
| CC(=O)O[C@H]1C(=O)[C@@]2(C)[C@H]([C@H](OC(=O)c3ccccc3)[C@]3(O)C[C@H](OC(=O)[C@H](O)[C@@H](NC(=O)c4ccccc4)c4ccccc4)C(C)=C1C3(C)C)[C@]1(OC(C)=O)CO[C@@H]1C[C@@H]2O [PACLITAXEL] | 7.86 | 8.25 |  |  | 7.56 |  |  | 7.25 |  |  |  |
